One series relates to LNCaP. The series can be described thus: Antiproliferative activity against human LNCAP cells expressing PSA after 3 days by MTT assay. In kind it is functional, cell-based. The gist of the method: (§1)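 LNCaP seeded at 5 × 10^3 cells/well; PC3, CWR22Rv1 and MDA-MB-231 at 2.5 × 10^3. The first three were grown in RPMI and MDA-MB-231 in DMEM, each with 10% FBS. After 24 h attachment, cells got final 10, 50, 100, 1000 or 10,000 nM (0.1% DMSO) in eight replicates. Viable cells by MTT on day 0, 3 and 5, A570 corrected at 650 nm. Experiments run at least twice.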

Series [1] can be described thus: Toxicity in iv dosed Balb/C mouse. The series is classed as organism-based. The settings on record: in vivo. The gist of the method:
(§2)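 Male Balb/c mice, eight weeks old, about 25 g. Single IV bolus of 200 μL, doses ranging from 8 to 100 mg/kg, in 1% DMSO/saline or 10% cremophor/saline; vehicle-only controls. Each dose tested in triplicate. Mice watched for convulsions, death and behaviour after injection to set the maximum tolerated dose.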

In series [2] the target is T1, Prostate-specific antigen (Homo sapiens, UniProt P07288).
T1 sequence (P07288 whole entry): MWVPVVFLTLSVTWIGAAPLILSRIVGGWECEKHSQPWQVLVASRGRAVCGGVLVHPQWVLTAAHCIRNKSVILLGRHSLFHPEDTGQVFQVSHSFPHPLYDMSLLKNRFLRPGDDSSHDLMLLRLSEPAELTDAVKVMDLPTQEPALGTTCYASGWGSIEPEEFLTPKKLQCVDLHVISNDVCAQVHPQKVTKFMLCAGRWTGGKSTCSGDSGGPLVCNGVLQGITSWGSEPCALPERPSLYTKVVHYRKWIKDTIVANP
Kind of series: Prodrug activation assessed as human PSA mediated 4-((S)-2-((S)-2-Amino-3-hydroxypropanamido)-4-methylpentanamido)benzyl(R)-1-(((2R,3R,11bS)-3-ethyl-9,10-dimethoxy-1,3,4,6,7,11b-hexahydro-2H-pyrido[2,1-a]isoquinolin-2-yl)methyl)-6,7-dimethoxy-3,4-dihydroisoquinoline-2(1H)-carboxylate formation by HPLC-MS analysis. The settings on record: TDE = time-dependent effect. In outline: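 10 mM DMSO stock diluted to 200 μM final in PSA buffer (50 mM Tris·HCl, 100 mM NaCl, pH 7.4) with purified PSA at 20 μg/mL final and 2% DMSO. Shaken at 37 °C. Aliquots taken at time points, quenched with cold acetonitrile, held on ice, centrifuged, then analysed by reversed-phase C18 HPLC (215/285 nm) and mass spectrometry.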

Series [3] is described as follows: Prodrug activation assessed as emetine formation at […] in presence of 10% FBS after 5 days by HPLC-MS analysis. The note with it: cattle, 120 h. In outline: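 No enzyme added. 10 mM DMSO stock diluted to 200 μM final (2% DMSO) in PBS, 10% FBS in PBS, or conditioned RPMI (supernatant of LNCaP culture grown to about 95% confluency). Shaken at 37 °C, quenched with cold acetonitrile, centrifuged, supernatant analysed by reversed-phase C18 HPLC (215/285 nm) and ESI-MS.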

For series [4], the target named is T1, Prostate-specific antigen. Kind of series: Prodrug activation in human plasma assessed as human PSA mediated 4-((S)-2-((S)-2-Amino-3-hydroxypropanamido)-4-methylpentanamido)benzyl(R)-1-(((2R,3R,11bS)-3-ethyl-9,10-dimethoxy-1,3,4,6,7,11b-hexahydro-2H-pyrido[2,1-a]isoquinolin-2-yl)methyl)-6,7-dimethoxy-3,4-dihydroisoquinoline-2(1H)-carboxylate formation at 200 uM after 48 hrs by HPLC-MS analysis.

Another series concerns PC-3. The series can be described thus: Antiproliferative activity against human PC3 cells after 3 days by MTT assay. The series is classed as functional, cell-based. In outline: as §1
A general note: Tetrazolium assays rely on reduction of a dye to a coloured formazan, in cell work by metabolically active cells.

The next series deals with Mus musculus. The series can be described thus: Toxicity in Balb/C mouse assessed as convulsion at >25 mg/kg, iv after 1 min. In kind it is organism-based. The note with it: in vivo. In outline:
as §2

Another series relates to CWR22R. The series can be described thus: Antiproliferative activity against human CWR22Rv1 cells expressing PSA after 3 days by MTT assay. The series is classed as functional, cell-based. The gist of the method:
as §1

Series [5] concerns the target T1, Prostate-specific antigen. The series can be described thus: Prodrug activation in human plasma assessed as human PSA mediated emetine formation at 200 uM after 48 hrs by HPLC-MS analysis.

*1 amine or outer side, *2 acyl side, *3 side chain or, on linkers, in order; H or OH if unused. Where a SMILES comes first, the peptide text is derived from it. [ ]: non-standard residue; d: D form. The star is where a group is joined. Emetine(N2') = CC[C@H]1CN2CCc3cc(OC)c(OC)cc3[C@@H]2C[C@@H]1C[C@@H]1c2cc(OC)c(OC)cc2CCN1*; PABC = O=C(OCc1ccc(N[*:1])cc1)[*:2]

Take `CC[C@H]1CN2CCc3cc(OC)c(OC)cc3[C@@H]2C[C@@H]1C[C@@H]1c2cc(OC)c(OC)cc2CCN1C(=O)OCc1ccc(NC(=O)[C@H](CC(C)C)NC(=O)[C@H](CO)NC(=O)[C@H](CCC(N)=O)NC(=O)[C@H](CC(C)C)NC(=O)[C@H](CCCCN)NC(=O)[C@H](CO)NC(=O)[C@H](CO)NC(=O)[C@H](Cc2cnc[nH]2)NC(C)=O)cc1` (Ac-HSSKLQSL[PABC]-{Emetine(N2')}): the Activity result with LNCaP is “Dose-dependent effect”; with PC-3, “Dose-dependent effect”; with Mus musculus it was “Toxic”; in the series on CWR22R it was “Dose-dependent effect”. For the same compound, the 50% inhibitory concentration (IC50) is 59 nM with LNCaP (72 h); 538 nM in the series on PC-3 (PC-3, 72 h); 75.8 nM in the series on CWR22R (22Rv1, 72 h). In series [1], this compound showed an MTD of 25 mg/kg. Further, the Drug metabolism entry is recorded as “Tde” in [2], “Metabolite_Notdetected” in [3], “Metabolite_Notdetected” in series [4] and “Metabolite_Notdetected” in series [5].

Usually IC50 stands for the midpoint of a concentration-inhibition curve.

(Values after ChEMBL document CHEMBL4184168, “Anticancer activities of emetine prodrugs that are proteolytically activated by the prostate specific antigen (PSA) and evaluation of in vivo toxicity of emetine derivatives” (Bioorg Med Chem, 2017).)
